Source: PubChem BioAssay
SIAE primary: human SIAE inhibitors, primary screen, biochemical, fluorescence polarization, FP-Rh probe, 1536-well HTS; Sialate O-acetylesterase (Homo sapiens), Q9HAT2; SIAE FP-Rh probe binding; inhibition, % at 9.66 µM; hit rate 0.69% among 370,000; AID 1053197, 2014;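 active means inhibition above a cutoff: mean of compounds within the control limits plus 3 SD of those, cut at about 17% in these data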;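 further: 0% = plate median of compound wells and 100% = probe without SIAE protein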
PRMT1 inh: PRMT1 methyltransferase inhibitors, primary screen, biochemical, fluorescence polarization | inhibition, % at 2.79 µM | Protein arginine N-methyltransferase 1 (Homo sapiens), Q99873 | AID 652257, 2013 | recombinant PRMT1, activity-based probe fluorescence polarization | hit rate 1.3% among 370,000;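 active means inhibition above about 21% made by adding two undisclosed values, limit read from the data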
Target sequence (Q99873 whole entry, looked up): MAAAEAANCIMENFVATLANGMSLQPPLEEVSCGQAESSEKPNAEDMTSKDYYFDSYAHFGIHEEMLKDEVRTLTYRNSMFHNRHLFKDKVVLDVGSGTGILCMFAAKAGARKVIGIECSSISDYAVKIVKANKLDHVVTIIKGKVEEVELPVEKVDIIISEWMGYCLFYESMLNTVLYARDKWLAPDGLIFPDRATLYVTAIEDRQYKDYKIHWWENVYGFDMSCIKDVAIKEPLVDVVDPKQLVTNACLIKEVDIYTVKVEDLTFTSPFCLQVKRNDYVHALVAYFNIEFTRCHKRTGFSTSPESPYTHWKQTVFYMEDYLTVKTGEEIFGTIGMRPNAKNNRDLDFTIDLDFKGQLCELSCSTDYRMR
mABHD4 FP: ABHD4 inhibitors, primary screen, biochemical, fluorescence polarization, mouse; hit rate 0.54% among 370,000; inhibition, % at 8.92 µM; purified mABHD4, FP-Rh probe fluorescence polarization;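 active means inhibition exceeding the mean over every tested compound plus 3 SD, cut at about 30% in these data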;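 further: 0% = plate median of compound wells and 100% = S159A mutant with DMSO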
Target sequence (Q8VD66 whole entry, looked up): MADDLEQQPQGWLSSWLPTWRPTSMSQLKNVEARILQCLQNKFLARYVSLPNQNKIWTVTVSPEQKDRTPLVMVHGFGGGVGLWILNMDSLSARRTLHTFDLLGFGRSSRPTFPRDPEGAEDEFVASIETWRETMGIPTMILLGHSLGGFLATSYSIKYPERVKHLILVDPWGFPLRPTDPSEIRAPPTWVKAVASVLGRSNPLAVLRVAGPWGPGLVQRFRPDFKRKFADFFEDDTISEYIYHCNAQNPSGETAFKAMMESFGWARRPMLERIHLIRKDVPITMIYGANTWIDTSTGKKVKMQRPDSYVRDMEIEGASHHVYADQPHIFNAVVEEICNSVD
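Material: mouse ABHD4 enzyme, wild type; Benchmarks: S159A mutant high control, sample median low control; Buffer or medium: HEPES pH 7.0, NaCl, Pluronic buffer; Signal: fluorescence polarization; Read-out: percent inhibition of probe binding, normalized to plate controls; Timing: pre-incubation 45 min, probe exposure 60 min, at 25 °C; Dosing: 8.92 µM, single dose.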
HTRA1 inhibitor: HTRA1 serine protease inhibitors, primary screen, biochemical, fluorescence polarization, HTS; Q92743; recombinant HTRA1, FP-rhodamine activity-based probe; inhibition, % at 5.96 µM; hit rate 0.5% among 340,000; in the data active means inhibition above about 36%;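 further: 0% = enzyme with DMSO and 100% = wells lacking enzyme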
rCAG binder: binders of r(CAG) RNA repeats, primary screen, biochemical, fluorescence; r(CAG) RNA repeat, TO-PRO-1 dye displacement fluorescence; inhibition, % at 3 µM; hit rate 1.3% among 370,000; AID 651821, 2012;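 active means inhibition above the plate cutoff, the mean of all test compounds on that plate plus 3 SD, cut at about 35% in these data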;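 further: 0% = DMSO alone and 100% = 100 µM mitoxantrone as full dye displacement; higher means more dye released from RNA so lower well fluorescence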
rCAG bind conf: small molecules binding CAG repeat RNA – biochemical, fluorescence, confirmation; AID 652065, 2013; hit rate 70% among 4,300; inhibition, % at 3 µM; shares compounds with rCAG binder; r(CAG) RNA repeat, TO-PRO-1 dye displacement fluorescence;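 active means inhibition above a per-plate cutoff, the mean inhibition of sample wells plus 3 SD, cut at about 35% in these data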;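 further: loss of TO-PRO-1 fluorescence as compound displaces dye from 1x1 AA loop RNA; 0% = DMSO only wells and 100% = 100 µM mitoxantrone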
dCAG dye counter: displacement of TO-PRO-1 from CAG DNA duplex, counter-screen for rCAG RNA repeat binder project, biochemical, fluorescence, TO-PRO-1 dye, d(CAG) DNA oligo; shares compounds with rCAG binder; d(CAG) DNA oligo TO-PRO-1 dye displacement; inhibition, % at 3 µM; hit rate 94% among 4,300;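 active means inhibition above its plate's cutoff, the mean test-well inhibition plus 3 SD, cut at about 4.8% in these data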;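 further: 0% = DNA dye mix with DMSO and 100% = 100 µM mitoxantrone; hits displace the dye from DNA and so lower well fluorescence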
DNA CAG DR: inhibitors of DNA CAG/GTC TO-PRO-1 complex, dose response, counter-screen for rCAG RNA repeat binder project, biochemical, fluorescence, TO-PRO-1 dye | shares compounds with rCAG binder | DNA CAG/GTC duplex TO-PRO-1 dye displacement fluorescence | IC50, µM | hit rate 20% among 250; in the data active means IC50 below about 10 µM
An asterisk follows results filed as active; i = inactive; / = no result shown; ! = not confirmed by another sample. Sampled rows, rich in hits. Any-hit rate of the full collection: about 3.3%.

SMILES | SIAE primary | PRMT1 inh | mABHD4 FP | HTRA1 inhibitor | rCAG binder | rCAG bind conf | dCAG dye counter | others
Cc1noc(NS(=O)(=O)c2ccc(N/C=C\C(=O)c3ccc(F)cc3)cc2)c1C | -9.4 | 1.7 | -7.6 | / | 36.2* | 43.0* | 7.9*
O=C(O)c1ccccc1C(=O)c1ccc(Sc2ccc(Cl)cc2)c([N+](=O)[O-])c1 | 0.0 | -2.3 | -32.3 | -17.4 | 64.1* | 71.2* | 32.0*
O=C(O)CN1C(=O)/C(=C\c2cc(Br)ccc2OCc2ccccc2Cl)SC1=S | -21.9 | 13.0 | -16.8 | -111.6 | 77.8* | 93.2* | 74.8*
O=C(O)C/C(=C\c1cc(Cl)c2c(c1)OCO2)c1nc2ccccc2s1 | 9.9 | 6.0 | 15.8 | 14.1 | 46.6* | 45.4* | 17.6*
CC(=O)N[C@@H]1C[C@@H]2O[C@@H](CO)CC[C@@H]2O[C@@H]1CCc1ccc(C#CC2(O)CCCC2)cc1 | -4.3 | -7.0 | -1.9 | / | -2.8 | / | /
NC(Cc1ccccc1)c1csc(Nc2ccc(C(F)(F)F)cn2)n1 (stereo unspecified) | -1.4 | -2.5 | 12.7 | / | 12.7 | / | /
NS(=O)(=O)c1cc(C(=O)Nc2ccc3c(c2)CCC3)ccc1Cl | -9.2 | 1.6 | -5.8 | -5.3 | 2.6 | / | /
C#CCN1C[C@@]2(O)CC[C@@H](O)[C@@H](OC)[C@@H]2[C@@]1(C)[C@H](O)CC=C(C)C | 2.2 | 4.1 | 6.0 | / | 0.4 | / | /
CNS(=O)(=O)c1cccc(C(=O)OCC(=O)NC(C)CCc2ccccc2)c1 (stereo unspecified) | -4.0 | -1.0 | -0.3 | 9.5 | -0.7 | / | /
Cc1ccc(C(=O)Nc2cccc([N+](=O)[O-])c2)cc1S(=O)(=O)Nc1cccc(C(=O)O)c1 | -8.4 | 0.1 | 5.9 | -4.9 | 34.3 | / | /
COC(=O)[C@]12C[C@H](CC(=O)N3CCC(c4ccccc4)CC3)C(=O)N(Cc3ccco3)C1=C[C@H](C(C)C)O[C@@H]2C1CC1 | 1.0 | -0.1 | -4.0 | / | 0.7 | / | /
CC(C)(C)N/N=C1\CC(c2ccccc2)Oc2ccccc21 (stereo unspecified) | 3.0 | -5.0 | -4.2 | 1.0 | -1.1 | / | /
CCN(CC)C(C)C(=O)Nc1c2c(cc3c1CCC3)CCC2 (stereo unspecified) | 5.3 | 4.2 | -3.2 | 7.7 | -0.6 | / | /
CC(Sc1nnc(-c2ccncc2)n1-c1ccc(F)cc1)C(=O)NC1CC1 (stereo unspecified) | 1.1 | 11.0 | 8.5 | 9.6 | 3.1 | / | /
CCCc1nn2c(N)c(/C=C3\C=Nc4ccccc43)c(=O)nc2s1 | -8.0 | 0.3 | -2.9 | -9.0 | 50.8*! | 49.2* | 13.9*
CCn1c(COc2ccc3ccccc3c2C)nnc1SCC(=O)Nc1cccc(C(=O)O)c1 | -4.9 | 7.5 | -20.2 | -7.4 | 67.6* | 60.3* | 26.9*
CCOC(=O)[C@]12CCC=C1N(Cc1cccc3ccccc13)C(=O)[C@H](CC(=O)NCCc1ccccc1OC)C2 | -7.7 | 0.1 | -15.6 | / | 6.2 | / | /
CN(C(=O)COC(=O)c1cc(NS(=O)(=O)c2cc([N+](=O)[O-])ccc2Cl)ccc1O)C1CCCCC1 | 6.6 | 1.4 | -7.1 | -6.0 | 56.0* | 52.8* | 16.7*
COCCn1c(=NC(=O)c2cc(-c3cccs3)nc3ccccc23)sc2cc(S(N)(=O)=O)ccc21 | -118.1 | -1.8 | -113.0 | -139.3 | 35.9* | 39.1* | 18.9*
COc1cc(/C=C2/S/C(=N/S(=O)(=O)c3ccccc3)NC2=O)c([N+](=O)[O-])cc1OC | -11.6 | 33.5* | 5.5 | 5.8 | 78.0* | 76.7* | 41.1*
CC(C)(C)c1ccc(-c2nnc(SCC(=O)Nc3ccc(S(=O)(=O)Nc4nccs4)cc3)n2Cc2ccco2)cc1 | -29.1 | 22.0* | -52.5 | / | 51.0* | 46.6* | 19.5*
Cc1ccc(N/N=C(/Sc2nnnn2-c2ccccc2)C(=O)c2ccccc2)cc1 | 5.8 | 11.0 | -1.4 | 2.2 | 67.8* | 53.0* | 21.1* | DNA CAG DR=i
COC(=O)c1scc(C#N)c1N/N=C(\C#N)S(=O)(=O)c1ccc(Cl)cc1 | 1.4 | -0.3 | 10.1 | / | 40.8* | 66.1* | 20.8*
COc1ccc(N=C2Sc3ccccc3[C@@H]3C[C@H]4[C@H](CON4C)CN23)c(OC)c1 | 5.6 | -2.6 | 1.3 | / | 1.1 | / | /
CCOC(=O)c1cnc2c3c(noc13)CCC2 | 6.0 | 0.7 | 0.2 | / | -0.8 | / | /
SMILES | SIAE primary | PRMT1 inh | mABHD4 FP | HTRA1 inhibitor | rCAG binder | rCAG bind conf | dCAG dye counter | others
CCOC(=O)c1ccc(NC(=S)N2CCC(O)CC2)cc1 | -4.7 | 8.0 | -9.8 | 5.3 | 0.9 | / | /
CN1OC[C@@H]2CN(C(=O)CCc3ccccc3)[C@H](c3cccc(-c4ccc(C#N)cc4)c3)C[C@@H]21 | 2.5 | -2.2 | 4.7 | 1.9 | 0.7 | / | /
CN(C)S(=O)(=O)c1ccc(S(=O)(=O)Nc2ccc3c(c2)oc2ccccc23)cc1 | 9.5 | 2.4 | -53.8 | -39.9 | 49.0* | 57.1* | 19.2*
CCCCNC(=O)c1onc(CSc2cccc3ccccc23)c1C(=O)O | -11.6 | 2.5 | -34.3 | -28.9 | 61.5* | 53.2* | 14.4* | DNA CAG DR=i
Cc1ccccc1S(=O)(=O)N1[C@@H](c2ccccc2)C(C(=O)O)=CC[C@H]1c1ccc(Cl)cc1 | -1.0 | 2.0 | 14.8 | -20.5 | 65.4* | 74.0* | 36.4*
COc1cccc(C(=O)Nc2ccc(C(=O)NCC3COc4ccccc4O3)cc2)c1 (stereo unspecified) | -7.2 | 4.4 | 1.7 | / | 5.9 | / | /
O=C(COc1ccccc1[N+](=O)[O-])Nc1cccc(C(=O)Nc2ccccc2C(=O)O)c1 | -26.8 | 6.0 | -4.2 | -20.1 | 68.6* | 79.6* | 45.1*
CCSc1nnc(NC(=O)Nc2cccc(C)c2)s1 | -7.5 | -1.8 | -8.8 | -32.1 | 56.3* | 18.4 | 16.6*
CS(=O)(=O)c1ccc2nc(NC(=O)c3ccccc3)sc2c1 | 0.5 | 4.5 | -1.1 | -5.4 | 3.5 | / | /
Cc1ccc(NC2=C(Cl)C(=O)OC2NC(=O)c2ccccc2)cc1 (stereo unspecified) | -4.4 | -0.9 | 1.8 | -6.1 | -2.7 | / | /
